Source: ChEMBL document CHEMBL4414552, “Homotrimerization Approach in the Design of Thrombospondin-1 Mimetic Peptides with Improved Potency in Triggering Regulated Cell Death of Cancer Cells” (J Med Chem, 2019)
pKd: −log10 of the molar value. Activity calls are given as the source filed them. The calls are words filed in the database; no cut-off is given here. Square brackets hold non-standard residues; d marks the D form. Peptide text beside a SMILES is read from it. NMeR = CN[C@@H](CCCNC(=N)N)C(=O)O; Nle = CCCC[C@H](N)C(=O)O

Key:
MEC1 [1] = test: Induction of cell death in human MEC1 cells at 50 uM in presence of ryanodine inhibitor dantrolene administered 1 hr post dantrolene treatment in serum-free medium by annexin V-APC/propidium iodide staining based flow cytometric analysis; format: functional
In short: (§1)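 Peptide was then added at 5 or 50 μM in serum-free medium for 2 h. Cell death was read by Ann-V/PI flow cytometry and normalized to each peptide's control to give an index. Mean ± SD of at least two experiments.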

Serum = test: Aggregation property of the compound in human serum; format: ADME, cell-free
A549 [2] = test: Induction of cell death in human A549 cells at 100 uM in presence of extracellular calcium chelator BAPTA administered 30 mins post BAPTA treatment in serum-free medium by annexin V-APC/propidium iodide staining based flow cytometric analysis; format: functional
[3] = biological target: T1, Leukocyte surface antigen CD47 (Homo sapiens, UniProt Q08722); test: Binding affinity to CD47 in biotinylated human MEC1 cell membranes by biolayer interferometry
In short: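 Biotinylated membrane preparations from MEC-1 cells were loaded onto SuperStreptavidin biosensors. Binding was measured by bilayer interferometry (Octet RED96) in PBS with 0.2% BSA and 1% DMSO at 30 °C. Affinities are given as apparent Kd estimates.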

MEC1 [4] = test: Cytotoxicity against human MEC1 cells assessed as induction of cell death after 2 hrs by annexin V/propidium iodide staining based flow cytometric analysis; format: functional; settings: MEC1, 2 h, read-out: LC50 (the source's name)
In short: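 MEC-1 CLL cells (TP53-dysfunctional) maintained in Advanced RPMI 1640 with 10% fetal calf serum, 2 mM L-glutamine and penicillin–streptomycin. Peptide treatment for 2 h in complete medium. Ann-V-APC (0.1 μg/mL) and PI (0.5 μg/mL) staining, read by flow cytometry. Cell death taken as the sum of AnnV+/PI- and AnnV+/PI+ events. Mean ± SD of at least three independent experiments.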

A549 [5] = test: Induction of cell death in human A549 cells assessed as reduction in cell index at 200 uM measured every minute for first 2 hrs followed by every hour for 24 hrs by RTCA analysis; format: functional, cell-based
A549 [6] = test: Cytotoxicity against human A549 cells assessed as induction of cell death after 6 hrs by annexin V-APC/propidium iodide staining based flow cytometric analysis; format: functional; settings: A549, 6 h, read-out: LC50 (the source's name)
In short: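 A549 cells kept in Advanced RPMI 1640 with 10% fetal calf serum, 2 mM L-glutamine and penicillin–streptomycin. Peptides at the indicated concentrations in this complete medium for 6 h. Cells stained with Ann-V-APC (0.1 μg/mL) and PI (0.5 μg/mL), then read by flow cytometry. Values are means ± SD of two independent experiments.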

A549 [7] = test: Induction of cell death in human A549 cells at 100 uM in presence of ryanodine inhibitor dantrolene administered 1 hr post dantrolene treatment in serum-free medium by annexin V-APC/propidium iodide staining based flow cytometric analysis; format: functional
In short: (§2)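 Peptide was then added at 10 or 100 μM in serum-free medium for 6 h. Cell death was read by Ann-V/PI flow cytometry and trypan blue counting. A cell death index was obtained by normalizing to each peptide's control. Mean ± SD of two experiments.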

[8] = Aggregation property of the compound in water; format: physicochemical; settings: buffer
[9] = Aggregation property of the compound in phosphate buffer; format: physicochemical
MEC1 [10] = test: Induction of cell death in human MEC1 cells at 50 uM in presence of extracellular calcium chelator BAPTA administered 30 mins post BAPTA treatment in serum-free medium by Annexin V-APC/propidium iodide staining based flow cytometric analysis; format: functional
MEC1 [11] = test: Induction of cell death in human MEC1 cells at 50 uM in presence of caspase inhibitor Q-VD-OPH administered 30 mins post Q-VD-OPH treatment in serum-free medium by Annexin V-APC/propidium iodide staining based flow cytometric analysis; format: functional
[12] = Solubility of the compound in PBS with 0.05% Tween 20 and 1% DMSO; format: physicochemical; settings: buffer
MEC1 [13] = test: Induction of cell death in human MEC1 cells at 50 uM in presence of IP3R inhibitor 2-APB administered 1 hr post 2-APB treatment in serum-free medium by annexin V-APC/propidium iodide staining based flow cytometric analysis; format: functional; in short: as §1
[14] = biological target: T1, Leukocyte surface antigen CD47; test: Agonist activity at CD47 in human MEC1 cells assessed as activation of PLCgamma1-induced calcium-mediated caspase-independent cell death at 200 uM after 2 hrs by microscopic method; format: cell-based
In short: (§3)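 MEC-1 CLL cells kept in Advanced RPMI 1640 with 10% FCS, 2 mM L-glutamine and penicillin–streptomycin. Cells were treated with peptide in complete medium for 2 h, then examined by light microscopy at 20X for morphology and cell aggregation.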

A549 [15] = test: Disruption of membrane integrity in human A549 cells assessed as increase in adenylate kinase release at 200 uM by ToxiLight bioassay; format: functional, cell-based
MEC1 [16] = test: Cytotoxicity against human MEC1 cells assessed as induction of cell death at 200 uM after 6 hrs by annexin V/propidium iodide staining based flow cytometric analysis relative to control; format: functional
MEC1 [17] = test: Induction of cell aggregation in human MEC1 at 200 uM after 2 hrs by microcopic method; format: functional, cell-based; in short: as §3
MEC1 [18] = test: Induction of cell death in human MEC1 cells at 50 uM in presence of PLCgamma1 inhibitor U73122 administered 1 hr post U73122 treatment in serum-free medium by annexin V-APC/propidium iodide staining based flow cytometric analysis; format: functional; in short: as §1
A549 [19] = test: Induction of cell death in human A549 cells at 100 uM administered 30 mins post Q-VD-OPh treatment in serum-free medium by propidium iodide staining based flow cytometric analysis; format: functional
A549 [20] = test: Induction of cell death in human A549 cells at 100 uM in presence of IP3R inhibitor 2-APB administered 1 hr post 2-APB treatment in serum-free medium by annexin V-APC/propidium iodide staining based flow cytometric analysis; format: functional; in short: as §2
MEC1 [21] = test: Induction of cell death in human MEC1 cells at 50 uM in presence of ryanodine inhibitor dantrolene/PLCgamma1 inhibitor U73122/IP3R inhibitor 2-APB by annexin V-APC/propidium iodide staining based flow cytometric analysis; format: functional; in short: as §1
A549 [22] = test: Induction of cell death in human A549 cells at 100 uM in presence of PLCgamma1 inhibitor U73122 administered 1 hr post U73122 treatment in serum-free medium by annexin V-APC/propidium iodide staining based flow cytometric analysis; format: functional; in short: as §2
A549 [23] = test: Induction of cell death in human A549 cells at 100 uM in presence of ryanodine inhibitor dantrolene/PLCgamma1 inhibitor U73122/IP3R inhibitor 2-APB by annexin V-APC/propidium iodide staining based flow cytometric analysis; format: functional; in short: as §2
[24] = Aggregation property of the compound in pure water; format: physicochemical; settings: buffer

T1 sequence (Q08722 whole entry): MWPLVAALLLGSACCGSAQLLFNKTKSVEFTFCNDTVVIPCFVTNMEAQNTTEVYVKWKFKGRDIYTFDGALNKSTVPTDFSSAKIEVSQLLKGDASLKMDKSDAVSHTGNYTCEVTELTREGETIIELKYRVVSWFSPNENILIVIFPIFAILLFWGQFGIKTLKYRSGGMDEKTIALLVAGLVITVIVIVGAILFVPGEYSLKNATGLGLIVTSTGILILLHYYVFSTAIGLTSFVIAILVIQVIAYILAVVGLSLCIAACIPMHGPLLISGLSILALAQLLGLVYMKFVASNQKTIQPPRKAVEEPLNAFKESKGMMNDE

With CCCC[C@H](NC(=O)[C@@H](NC(=O)[C@@H](NC(=O)[C@H](Cc1ccc(O)cc1)NC(=O)[C@H](Cc1ccccc1)NC(=O)[C@H](CCCNC(=N)N)N(C)C(=O)[C@H](N)CCCCN)C(C)C)C(C)C)C(=O)N[C@@H](Cc1c[nH]c2ccccc12)C(=O)N[C@@H](CCCCN)C(=O)N[C@H](CCCCN)C(=O)O (H-[dK][NMeR]FYVV[Nle]WK[dK]-OH) the Activity (MEC1 [1]) was “inactive”, the Activity (Serum) was “Not Active” and the Activity (A549 [2]) was “inactive”. For the same compound, the pKd [3] was 5.07, the CC50 (MEC1 [4]) was 200 µM and the Activity (A549 [5]) was “Active”. For the same compound, the CC50 (A549 [6]) was 200 µM, the Activity (A549 [7]) was “inactive” and the Activity [8] was “Not Active”. For the same compound, the Activity [9] was “Not Active”, the Activity (MEC1 [10]) was “inactive” and the Activity (MEC1 [11]) was “inactive”. For the same compound, the solubility [12] was “Soluble”, the Activity (MEC1 [13]) was “inactive” and the Activity [14] was “Active”. The Activity (A549 [15]) was “Active”, the Activity (MEC1 [16]) was 59% and the Activity (MEC1 [17]) was “inactive”. For the same compound, the Activity (MEC1 [18]) was “inactive”, the Activity (A549 [19]) was “inactive” and the Activity (A549 [20]) was “inactive”. The Activity (MEC1 [21]) was “inactive”, the Activity (A549 [22]) was “inactive” and the Activity (A549 [23]) was “inactive”. The Activity [24] was “Not Active”.
